Bioassay records: PubChem BioAssay, The Scripps Research Institute Molecular Screening Center
M4 PAM: human M4 muscarinic receptor positive allosteric modulators, primary screen, CHO-K1 cells, Fluo-8 calcium fluorescence. AID 624126, 2012. activation, % at 3 µM. CHO-K1 hM4/Gqi5, ACh EC20; 0% = ACh EC20, 100% = maximal ACh. hit rate 0.4% among 360,000;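 active = activation above its plate's cutoff, the mean activation of sample wells plus 3 SD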
Target sequence (P08173 whole entry, looked up): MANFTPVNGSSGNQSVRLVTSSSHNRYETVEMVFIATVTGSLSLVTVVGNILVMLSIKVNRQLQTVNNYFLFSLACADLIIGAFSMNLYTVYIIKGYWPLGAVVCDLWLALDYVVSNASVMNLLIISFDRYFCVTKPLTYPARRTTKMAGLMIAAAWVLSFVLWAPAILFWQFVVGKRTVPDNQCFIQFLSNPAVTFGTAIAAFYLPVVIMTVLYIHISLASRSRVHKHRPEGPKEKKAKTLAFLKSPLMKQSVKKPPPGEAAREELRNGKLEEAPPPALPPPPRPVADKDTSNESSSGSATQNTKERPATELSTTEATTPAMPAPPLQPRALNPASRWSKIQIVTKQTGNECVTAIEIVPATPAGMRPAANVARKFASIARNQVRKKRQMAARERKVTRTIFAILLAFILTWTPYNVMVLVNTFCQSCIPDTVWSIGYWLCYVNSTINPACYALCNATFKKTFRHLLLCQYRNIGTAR
CHRM5 PAM: human M5 muscarinic receptor positive allosteric modulators, primary screen, CHO-K1 cells, Fluo-8 calcium fluorescence | Muscarinic acetylcholine receptor M5 (Homo sapiens), P08912 | CHO-K1 hM5, ACh EC20 PAM; 0% = ACh EC20, 100% = ACh EC100 | activation, % at 3 µM | hit rate 0.3% among 360,000;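 active = activation above the run cutoff, the mean activation of all test compounds plus 3 SD, cut at about 18% in these data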
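Test system: CHO-K1 hM5 cells / Doses: single-point, 3 µM nominal / Times: Post-acetylcholine fluorescence recording 140 s / Technique: Fluo-8 calcium fluorescence / Measure: Max/basal fluorescence ratio as % of EC20–EC100 ACh window / Benchmarks: low control EC20 acetylcholine (0%), high control EC100 acetylcholine (100%) / Replicates: one well per compound, no replicates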
M5 antag: human M5 muscarinic receptor antagonists, primary screen, CHO cells, Fluo-8 calcium fluorescence | hit rate 0.59% among 360,000 | CHO-hM5 cells, ACh EC80 | Muscarinic acetylcholine receptor M5 (Homo sapiens), P08912 | inhibition, % at 3 µM;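 active = inhibition above a per-plate cutoff, the mean of that plate's test compounds plus 3 SD, cut at about 27% in these data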
CHRM4 antagonist: human M4 muscarinic receptor antagonists, primary screen, CHO cells, Fluo-8 calcium fluorescence; CHO-hM4 cells, ACh EC80; inhibition, % at 3 µM; hit rate 0.73% among 360,000; AID 624125, 2012;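 active = inhibition above its plate's cutoff, the mean inhibition of sample wells plus 3 SD, cut at about 27% in these data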
CHRM4 agonist: human M4 muscarinic receptor agonists, primary screen, CHO-K1 cells, Fluo-8 calcium fluorescence | Muscarinic acetylcholine receptor M4 (Homo sapiens), P08173 | activation, % at 3 µM | CHO-K1 hM4/Gqi5; vehicle 0%, full acetylcholine response 100% | hit rate 0.14% among 360,000;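 active = activation above the run mean over all test wells plus 3 SD, cut at about 32% in these data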;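 also: peak over basal fluorescence ratio per well then scaled between controls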
CHRM5 agonist: human M5 muscarinic receptor agonists, primary screen, CHO-K1 cells, Fluo-8 calcium fluorescence. activation, % at 3 µM. CHO-K1 hM5 cells; 0% DMSO wells, 100% maximal acetylcholine response. hit rate 0.19% among 360,000;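 active = activation above the run's mean over test compounds plus 3 SD, cut at about 23% in these data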;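 also: signal is peak over basal fluorescence ratio across the kinetic read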
Large screens that a line does not name were inactive; ! = not confirmed by another sample. This is a sample that favours compounds with a hit; in the whole collection about 1.8% have one here.

CCc1c(C)nc(SCC(=O)c2cccs2)c(C#N)c1C	M4 PAM 80, CHRM4 antagonist 39
OC1(c2cccs2)CN(c2ccc(Br)cc2)C2=[N+]1CCCS2 (centres undefined)	CHRM4 antagonist 27.1
CC1CCCN1CC#CC(O)(c1ccccc1)c1ccccc1 (centres undefined)	M5 antag 99, CHRM4 antagonist 97
CN(Cc1ccccc1)C(=O)c1ccc2sc([C@H]3C[C@H](O)[C@@H](CO)O3)nc2c1	none
CC(=O)N1CCN(C(=O)CCc2nc3ccccc3c(=O)[nH]2)CC1	none
COc1ccccc1NC(=O)c1cnc(SCC(=O)NCC2CCCO2)n(C)c1=O (centres undefined)	none
CC(=O)Nc1ccc2c(c1)C(=Nc1cccc(C)c1)c1ccccc1-2	M4 PAM 16
Cn1c(SCC(=O)NCCc2ccccc2)ncc(C(=O)Nc2ccc(F)cc2)c1=O	none
Cc1onc(-c2ccccc2)c1CNC(=O)Nc1ccc(C(F)(F)F)cc1	M5 antag 37.5
O=c1oc(-c2ccccc2F)nc2scc(-c3ccccc3)c12	none
NC(=O)c1ccsc1NC(=O)COC(=O)CSc1ccc(Cl)cc1	M5 antag 31.5
NC(=O)c1ccsc1NC(=O)COC(=O)c1ccc(Cl)cc1	none
CN1CCC(N2CCN(C3CN(CCc4ccccc4)S(=O)(=O)C3)CC2)CC1 (centres undefined)	none
CC1CCCC(NC(=O)C2N(CCCN3CCCC3)C(=O)C3C(C(=O)Nc4cccc(Cl)c4)C4C=CC32O4)C1C (centres undefined)	none
Cn1c(=O)c2c(O)cc(=O)[nH]c2n(-c2ccccc2)c1=O	none
CCOC(=O)N1CCN(C(=O)c2ccc(CS(=O)(=O)c3ccccc3OC)o2)CC1	none
C[n+]1c2cc(N)ccc2cc2ccc(N)cc21	CHRM4 antagonist 27!, CHRM4 agonist 94, CHRM5 agonist 44
CCOC(=O)C1=CC[C@@H](c2cccc(Br)c2)N(S(=O)(=O)c2ccc(F)cc2)[C@H]1c1cccc(Cl)c1	none
NCCc1nnc(SCc2ccccc2Cl)o1	none
CCC(C)NC(=O)c1cc2c(=O)[nH]c3ccc(C)cc3c2s1 (centres undefined)	none
O=C(CCc1nc2ccccc2c(=O)[nH]1)N1CCN(C/C=C/c2ccccc2)CC1	M5 antag 28.0
CCCCC(O)(CCN1CCOCC1)c1ccc(Cl)cc1 (centres undefined)	M5 antag 32, CHRM4 antagonist 68
O=[N+]([O-])c1ccc(COc2cccnc2)cc1	none
Cc1ccc2c(c1)C(=O)C(=O)N2Cc1ccc(Cl)cc1	CHRM5 agonist 34
CS(=O)(=O)N1CCC(C(=O)Nc2ccc(Cl)cc2Cl)CC1	none
Fc1ccc(Nc2nnc(C(F)(F)F)s2)cc1Cl	M5 antag 32
Nc1cc([N+](=O)[O-])ccc1Nc1ccc(O)cc1	M5 antag 32
FC(F)(F)c1cccc(NC(=S)Nc2ccc(Cl)c(Cl)c2)c1	none
COc1ccccc1Nc1nc(=O)[nH]nc1C	none
Cc1ccccc1C(=O)NC1CCN(CC(=O)NCc2ccccc2)CC1	none
CSc1nnc(N(CCC#N)CCC#N)s1	CHRM5 PAM 40
CN1CCC(=O)N(CCOc2ccccc2)CC1	CHRM5 PAM 20.4
Cc1nn(-c2ccccc2)c2nc(=O)n(-c3ccccc3)cc12	none
CN1CCN(C(=O)N2c3ccccc3C=Cc3ccccc32)CC1	M5 antag 97.6, CHRM4 antagonist 70.8
CCOC(=O)CN1N=C(/C=C/c2ccccc2)CCC1=O	CHRM5 agonist 28
CCN(C(=O)CN1C(=O)NC2(CCC(C)CC2)C1=O)C1CCCCC1 (centres undefined)	none
C/C(CC(=O)Nc1ccccc1Br)=N\NC(=O)C(=O)N1CCCC1	CHRM5 PAM 60.7
CCCCS(=O)(=O)c1sc2nc(C)cc(C)c2c1N	CHRM5 PAM 21
Cn1nc(C(C)(C)C)cc1C(=O)NCc1cc(F)cc2c1OCOC2	M5 antag 29
Cc1cccc(C)c1NS(=O)(=O)c1ccc2c(c1)NC(=O)CO2	CHRM5 PAM 19.2
CC12CCC3C(=CCc4cc(O)ccc43)C1CC(=NO)C2O (centres undefined)	CHRM5 agonist 24
CCCCCCn1c(SCC(=O)NC2CCS(=O)(=O)C2)nc2ccccc2c1=O (centres undefined)	none
Cc1nnc(N(CCC#N)CCC#N)s1	none
CC(C)C[C@H](NC(=O)c1nc[nH]c1C(=O)NCCCCCNC(=O)OC(C)(C)C)C(=O)OC(C)(C)C	CHRM4 antagonist 50
Cc1cc(/C=N/n2cnnc2)c(C)n1-c1ccc(OCc2ccccc2F)cc1	M5 antag 29, CHRM4 antagonist 31
CCOC(=O)[C@H]1[C@H]2COc3ccc(Br)cc3[C@H]2N2C(=O)CN(Cc3ccc(Cl)cc3)C(=O)[C@@]12C	none
CC(C)Cn1c(N)c(C(=O)COC(=O)CC23CC4CC(CC(C4)C2)C3)c(=O)n(C)c1=O	CHRM4 antagonist 37
O=[N+]([O-])c1ccc(-c2cccnc2)cc1	CHRM5 PAM 18
O=C(COc1ccccc1)Nc1cccc(-c2nc3cc4ccccc4cc3[nH]2)c1	CHRM4 antagonist 30
COc1ccc(N2C(=O)CC(Cc3ccccc3)C2=O)cc1 (centres undefined)	none
OC(c1ccccc1)(c1nc(-c2cc(F)cc(F)c2)cs1)C(F)(F)F (centres undefined)	none
CCn1c(-c2cc(-c3ccc(C)cc3)nc3ccccc23)n[nH]c1=S	M5 antag 97.9
O=c1[nH]c(C2CCN(S(=O)(=O)c3ccc(S(=O)(=O)NC4CC4)cc3)CC2)nc2c1nnn2Cc1ccccc1	CHRM4 antagonist 62.9
CCn1c(=O)c2cc(C(=O)NCCN(C)C)sc2c2ccccc21	CHRM5 PAM 19.1
O=C(O)/C=C/c1ccc([N+](=O)[O-])o1	none
CN(C(=O)COC(=O)c1cc(=O)[nH]c2ccccc12)c1ccccc1	none
O=C(NCc1ccc(F)cc1)c1cccc2c1C(=O)c1ccc(N3CCC(Cc4ccccc4)CC3)cc1S2(=O)=O	none
COc1ccc(Nc2nc(-c3cccs3)nc3ccccc23)cc1S(=O)(=O)N1CCOCC1	CHRM4 antagonist 28.7
Cc1ccc2cc(CN(CCN(C)C)C(=S)Nc3ccccc3)c(=O)[nH]c2c1C	M5 antag 36.7, CHRM5 agonist 43.1
